Results: ChEMBL document CHEMBL4325904 (Eur J Med Chem, 2019)
The source made the active and inactive calls. No cut-off for these calls is given here.

What was measured:
[1] = molecular target: Histone deacetylase 3/Nuclear receptor corepressor 2 (HDAC3/NCoR2) (Homo sapiens, UniProt O15379); assay type: cell-based
Histone deacetylase 5 = Histone deacetylase 5 (Homo sapiens, UniProt Q9UQL6); assay: Inhibition of recombinant C-terminal His-tagged human HDAC5 (656 to 1122 residues) expressed in insect cells using Boc-K(Ac)-AMC as substrate by fluorimetric assay
[2] = molecular target: T1, Protein deacetylase HDAC6 (Homo sapiens, UniProt Q9UBN7); assay: Inhibition of recombinant N-terminal GST-tagged human HDAC6 (1 to 1215 residues) expressed in Baculovirus infected insect cells using RHKK-Ac as substrate by fluorimetric assay
T1 sequence (Q9UBN7 whole entry): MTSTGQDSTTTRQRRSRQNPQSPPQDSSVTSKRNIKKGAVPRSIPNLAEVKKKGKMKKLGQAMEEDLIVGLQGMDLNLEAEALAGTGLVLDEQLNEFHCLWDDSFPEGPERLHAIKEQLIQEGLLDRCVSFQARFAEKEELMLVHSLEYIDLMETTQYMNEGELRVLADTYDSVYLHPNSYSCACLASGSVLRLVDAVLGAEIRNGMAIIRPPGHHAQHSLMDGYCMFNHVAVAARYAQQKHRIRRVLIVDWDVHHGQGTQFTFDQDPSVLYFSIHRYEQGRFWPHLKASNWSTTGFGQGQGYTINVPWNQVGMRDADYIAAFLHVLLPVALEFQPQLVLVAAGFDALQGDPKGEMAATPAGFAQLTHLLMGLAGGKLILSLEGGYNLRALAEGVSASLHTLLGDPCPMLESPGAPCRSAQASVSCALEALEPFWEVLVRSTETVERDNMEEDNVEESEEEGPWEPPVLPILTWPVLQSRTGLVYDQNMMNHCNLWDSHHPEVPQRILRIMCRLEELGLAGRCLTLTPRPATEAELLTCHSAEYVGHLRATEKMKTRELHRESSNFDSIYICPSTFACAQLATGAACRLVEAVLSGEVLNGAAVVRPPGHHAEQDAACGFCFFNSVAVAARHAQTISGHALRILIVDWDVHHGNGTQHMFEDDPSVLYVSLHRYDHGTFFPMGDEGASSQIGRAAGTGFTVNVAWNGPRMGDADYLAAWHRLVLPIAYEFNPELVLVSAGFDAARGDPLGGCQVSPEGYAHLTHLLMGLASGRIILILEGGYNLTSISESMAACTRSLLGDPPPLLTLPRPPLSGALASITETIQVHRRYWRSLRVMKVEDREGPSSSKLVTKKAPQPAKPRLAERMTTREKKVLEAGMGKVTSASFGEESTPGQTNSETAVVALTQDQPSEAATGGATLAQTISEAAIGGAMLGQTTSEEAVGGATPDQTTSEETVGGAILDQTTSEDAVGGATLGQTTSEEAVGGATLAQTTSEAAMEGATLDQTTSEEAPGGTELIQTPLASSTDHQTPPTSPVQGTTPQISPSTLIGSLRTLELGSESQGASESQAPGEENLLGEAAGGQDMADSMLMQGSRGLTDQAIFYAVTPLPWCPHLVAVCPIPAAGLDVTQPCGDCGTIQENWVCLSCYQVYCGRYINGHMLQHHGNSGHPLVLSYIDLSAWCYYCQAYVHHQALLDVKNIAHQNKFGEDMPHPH

Histone deacetylase 8 = molecular target: T2, Histone deacetylase 8 (Homo sapiens, UniProt Q9BY41); assay: Inhibition of recombinant C-terminal His-tagged human HDAC8 (1 to 377 residues) expressed in Baculovirus infected insect cells using RHK-K(Ac)-AMC as substrate by fluorimetric assay
T2 sequence (Q9BY41 whole entry): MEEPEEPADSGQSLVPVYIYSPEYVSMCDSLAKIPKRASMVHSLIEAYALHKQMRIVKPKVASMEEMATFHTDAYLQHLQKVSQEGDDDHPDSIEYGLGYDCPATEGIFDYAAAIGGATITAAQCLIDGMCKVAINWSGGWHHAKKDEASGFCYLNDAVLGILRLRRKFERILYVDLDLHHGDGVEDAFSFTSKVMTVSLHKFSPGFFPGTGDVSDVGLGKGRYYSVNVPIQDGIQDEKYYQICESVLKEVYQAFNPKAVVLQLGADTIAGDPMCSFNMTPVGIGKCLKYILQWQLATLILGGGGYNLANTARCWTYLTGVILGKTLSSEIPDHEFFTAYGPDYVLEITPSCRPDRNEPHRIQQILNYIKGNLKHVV

Histone deacetylase 11 = molecular target: T3, Histone deacetylase 11 (Homo sapiens, UniProt Q96DB2); assay: Inhibition of recombinant C-terminal His-tagged human HDAC11 (1 to 347 residues) expressed in Baculovirus infected insect cells using RHKK-Ac as substrate by fluorimetric assay
T3 sequence (Q96DB2 whole entry): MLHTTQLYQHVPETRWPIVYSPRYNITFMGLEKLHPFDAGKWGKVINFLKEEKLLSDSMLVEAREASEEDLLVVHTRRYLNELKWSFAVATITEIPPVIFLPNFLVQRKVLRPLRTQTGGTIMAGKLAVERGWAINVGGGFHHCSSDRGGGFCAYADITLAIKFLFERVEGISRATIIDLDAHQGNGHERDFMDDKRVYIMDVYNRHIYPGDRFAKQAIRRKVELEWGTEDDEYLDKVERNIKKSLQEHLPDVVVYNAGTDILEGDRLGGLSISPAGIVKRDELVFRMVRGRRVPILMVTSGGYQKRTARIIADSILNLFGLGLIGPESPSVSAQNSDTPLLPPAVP

Homo sapiens [3] = species on record: Homo sapiens; assay: Selectivity ratio of IC50 for recombinant full length C-terminal FLAG/His-tagged human HDAC1 (1 to 482 residues) to IC50 for recombinant N-terminal GST-tagged human HDAC6 (1 to 1215 residues)
Homo sapiens [4] = species on record: Homo sapiens; assay: Selectivity ratio of IC50 for recombinant N-terminal GST-tagged /C-terminal His-tagged human HDAC4 (627 to 1084 residues) to IC50 for recombinant N-terminal GST-tagged human HDAC6 (1 to 1215 residues)
Homo sapiens [5] = species on record: Homo sapiens; assay: Selectivity ratio of IC50 for recombinant C-terminal His-tagged human HDAC5 (656 to 1122 residues) to IC50 for recombinant N-terminal GST-tagged human HDAC6 (1 to 1215 residues)
Homo sapiens [6] = species on record: Homo sapiens; assay: Selectivity ratio of IC50 for human HDAC9 to IC50 for recombinant N-terminal GST-tagged human HDAC6 (1 to 1215 residues)
Homo sapiens [7] = species on record: Homo sapiens; assay: Selectivity ratio of IC50 for human HDAC10 to IC50 for recombinant N-terminal GST-tagged human HDAC6 (1 to 1215 residues)
Kasumi 1 = assay: Potency index, ratio of scriptaid IC50 to test compound IC50 for human Kasumi-1 cells; assay type: functional
A549 = assay: Induction of morphological changes in human A549 cells assessed as increase in protrusions of the membrane at 10 uM after 20 mins by naphthalimide/Lysotracker Deep Red dye-based inverted light fluorescence confocal microscopic analysis; assay type: functional, cell-based
How it was run: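 A549 cells exposed to compound at 10 µM for 20 minutes, then imaged by confocal microscopy (λex 405 nm, λem 460–560 nm); membrane protrusions (blebbing) recorded.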

Chain of Histone deacetylase 3/Nuclear receptor corepressor 2 (HDAC3/NCoR2) (O15379 whole entry, the tested form may be a part): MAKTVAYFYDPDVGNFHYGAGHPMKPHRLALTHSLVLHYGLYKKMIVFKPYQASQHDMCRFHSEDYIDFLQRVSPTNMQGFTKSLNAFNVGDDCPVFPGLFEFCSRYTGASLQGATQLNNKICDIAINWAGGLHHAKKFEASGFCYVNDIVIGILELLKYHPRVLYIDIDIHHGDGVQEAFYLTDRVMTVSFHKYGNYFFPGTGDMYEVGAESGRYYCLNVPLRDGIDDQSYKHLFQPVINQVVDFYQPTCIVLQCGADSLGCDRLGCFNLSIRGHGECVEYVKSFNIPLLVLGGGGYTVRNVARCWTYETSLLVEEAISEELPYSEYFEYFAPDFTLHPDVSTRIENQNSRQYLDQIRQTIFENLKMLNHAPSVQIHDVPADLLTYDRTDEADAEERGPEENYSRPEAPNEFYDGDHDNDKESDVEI
Chain of Histone deacetylase 3/Nuclear receptor corepressor 2 (HDAC3/NCoR2) (Q9Y618 whole entry, further chain, the tested form may be a part): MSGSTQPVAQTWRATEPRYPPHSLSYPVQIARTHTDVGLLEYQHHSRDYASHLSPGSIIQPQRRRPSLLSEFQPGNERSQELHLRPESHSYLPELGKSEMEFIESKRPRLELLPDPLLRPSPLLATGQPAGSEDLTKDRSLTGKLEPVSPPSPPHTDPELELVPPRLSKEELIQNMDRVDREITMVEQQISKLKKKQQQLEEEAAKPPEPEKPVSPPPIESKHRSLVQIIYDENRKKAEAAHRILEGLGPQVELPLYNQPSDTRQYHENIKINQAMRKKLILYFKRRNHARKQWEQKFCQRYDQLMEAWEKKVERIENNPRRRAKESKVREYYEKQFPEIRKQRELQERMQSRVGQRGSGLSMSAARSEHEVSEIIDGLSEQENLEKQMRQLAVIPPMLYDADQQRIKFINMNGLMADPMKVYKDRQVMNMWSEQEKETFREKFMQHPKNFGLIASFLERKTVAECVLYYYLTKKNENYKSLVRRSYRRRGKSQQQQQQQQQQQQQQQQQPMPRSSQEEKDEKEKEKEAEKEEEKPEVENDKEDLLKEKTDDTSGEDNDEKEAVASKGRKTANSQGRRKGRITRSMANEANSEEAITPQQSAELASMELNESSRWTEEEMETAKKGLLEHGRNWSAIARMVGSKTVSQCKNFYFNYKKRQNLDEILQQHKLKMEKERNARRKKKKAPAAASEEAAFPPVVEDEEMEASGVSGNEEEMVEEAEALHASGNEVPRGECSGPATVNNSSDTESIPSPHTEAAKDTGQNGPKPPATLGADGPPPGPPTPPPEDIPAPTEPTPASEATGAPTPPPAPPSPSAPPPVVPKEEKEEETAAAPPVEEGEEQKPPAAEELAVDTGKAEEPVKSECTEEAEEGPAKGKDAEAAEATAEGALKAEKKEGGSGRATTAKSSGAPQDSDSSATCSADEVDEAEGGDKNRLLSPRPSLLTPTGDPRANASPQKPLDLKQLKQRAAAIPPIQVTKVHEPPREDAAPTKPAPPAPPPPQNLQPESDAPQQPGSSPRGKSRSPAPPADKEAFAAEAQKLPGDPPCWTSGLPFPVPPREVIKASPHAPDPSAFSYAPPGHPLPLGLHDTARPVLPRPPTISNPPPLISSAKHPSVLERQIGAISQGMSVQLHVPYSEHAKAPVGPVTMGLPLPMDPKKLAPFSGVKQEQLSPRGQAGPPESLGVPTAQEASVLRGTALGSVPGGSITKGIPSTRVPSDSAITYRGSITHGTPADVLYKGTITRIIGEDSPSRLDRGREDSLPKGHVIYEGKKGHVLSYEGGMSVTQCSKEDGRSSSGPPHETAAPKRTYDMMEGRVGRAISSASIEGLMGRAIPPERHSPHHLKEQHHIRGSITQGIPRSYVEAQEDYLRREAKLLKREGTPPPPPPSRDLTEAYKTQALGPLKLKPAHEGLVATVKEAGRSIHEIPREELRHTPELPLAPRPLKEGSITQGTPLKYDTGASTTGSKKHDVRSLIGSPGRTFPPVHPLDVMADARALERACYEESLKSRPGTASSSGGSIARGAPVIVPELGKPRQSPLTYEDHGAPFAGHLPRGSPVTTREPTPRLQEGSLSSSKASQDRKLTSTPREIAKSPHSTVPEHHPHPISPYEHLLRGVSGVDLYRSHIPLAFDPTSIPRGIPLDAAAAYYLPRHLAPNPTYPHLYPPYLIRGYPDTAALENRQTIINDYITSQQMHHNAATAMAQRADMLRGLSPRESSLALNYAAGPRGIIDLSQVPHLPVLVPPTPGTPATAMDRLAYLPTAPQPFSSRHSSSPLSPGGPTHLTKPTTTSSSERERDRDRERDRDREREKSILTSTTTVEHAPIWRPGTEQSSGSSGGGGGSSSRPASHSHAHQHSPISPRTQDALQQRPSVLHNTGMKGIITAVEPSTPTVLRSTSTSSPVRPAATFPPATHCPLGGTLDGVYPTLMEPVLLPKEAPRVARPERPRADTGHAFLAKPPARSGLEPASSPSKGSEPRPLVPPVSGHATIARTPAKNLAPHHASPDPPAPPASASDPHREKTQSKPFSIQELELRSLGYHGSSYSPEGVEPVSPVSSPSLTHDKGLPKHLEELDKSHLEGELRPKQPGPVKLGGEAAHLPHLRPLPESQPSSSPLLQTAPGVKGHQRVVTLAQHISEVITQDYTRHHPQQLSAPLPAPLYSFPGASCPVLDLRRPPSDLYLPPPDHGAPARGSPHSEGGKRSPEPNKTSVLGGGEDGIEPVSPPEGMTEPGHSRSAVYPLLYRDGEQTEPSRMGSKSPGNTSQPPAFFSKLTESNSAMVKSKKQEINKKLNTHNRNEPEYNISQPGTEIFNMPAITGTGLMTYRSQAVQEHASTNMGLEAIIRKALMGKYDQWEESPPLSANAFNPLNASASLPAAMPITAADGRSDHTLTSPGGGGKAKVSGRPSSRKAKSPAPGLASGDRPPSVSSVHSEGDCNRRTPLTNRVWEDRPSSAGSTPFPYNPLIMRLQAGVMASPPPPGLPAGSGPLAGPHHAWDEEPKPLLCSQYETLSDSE
Chain of Histone deacetylase 5 (Q9UQL6 whole entry, the tested form may be a part): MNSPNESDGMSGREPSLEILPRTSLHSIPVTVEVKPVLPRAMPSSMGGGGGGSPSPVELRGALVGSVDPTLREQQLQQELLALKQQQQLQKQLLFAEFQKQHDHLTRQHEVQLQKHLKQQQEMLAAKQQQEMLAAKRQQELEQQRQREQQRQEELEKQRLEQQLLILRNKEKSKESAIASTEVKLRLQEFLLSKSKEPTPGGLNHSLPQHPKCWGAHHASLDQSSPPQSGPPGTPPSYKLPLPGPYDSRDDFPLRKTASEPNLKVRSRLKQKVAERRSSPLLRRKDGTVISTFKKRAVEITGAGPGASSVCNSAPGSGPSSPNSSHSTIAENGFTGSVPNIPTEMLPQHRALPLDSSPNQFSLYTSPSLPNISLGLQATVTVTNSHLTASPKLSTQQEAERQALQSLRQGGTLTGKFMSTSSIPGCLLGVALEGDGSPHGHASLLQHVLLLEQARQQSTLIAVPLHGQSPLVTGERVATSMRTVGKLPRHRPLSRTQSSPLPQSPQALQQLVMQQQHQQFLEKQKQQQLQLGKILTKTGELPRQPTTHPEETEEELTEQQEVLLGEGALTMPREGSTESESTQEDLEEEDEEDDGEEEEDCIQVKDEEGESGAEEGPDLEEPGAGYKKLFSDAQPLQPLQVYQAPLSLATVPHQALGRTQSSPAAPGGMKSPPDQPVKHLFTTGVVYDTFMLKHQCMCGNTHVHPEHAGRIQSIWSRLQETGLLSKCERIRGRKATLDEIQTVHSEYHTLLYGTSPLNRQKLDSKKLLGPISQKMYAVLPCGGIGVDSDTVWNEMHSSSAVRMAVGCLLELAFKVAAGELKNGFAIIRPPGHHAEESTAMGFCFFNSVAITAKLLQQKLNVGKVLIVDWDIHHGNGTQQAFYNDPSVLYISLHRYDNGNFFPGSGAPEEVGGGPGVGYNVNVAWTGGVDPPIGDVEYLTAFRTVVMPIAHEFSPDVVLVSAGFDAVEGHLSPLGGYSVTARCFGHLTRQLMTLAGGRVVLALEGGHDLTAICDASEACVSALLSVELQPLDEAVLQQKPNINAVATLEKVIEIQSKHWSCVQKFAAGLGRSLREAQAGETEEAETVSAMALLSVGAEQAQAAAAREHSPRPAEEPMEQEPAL

Row | SMILES | IC50 [1] | IC50 (Histone deacetylase 5) | IC50 [2] | IC50 (Histone deacetylase 8) | IC50 (Histone deacetylase 11) | Ratio IC50 (Homo sapiens [3]) | Ratio IC50 (Homo sapiens [4]) | Ratio IC50 (Homo sapiens [5]) | Ratio IC50 (Homo sapiens [6]) | Ratio IC50 (Homo sapiens [7]) | Ratio IC50 (Kasumi 1) | Activity (A549)
1 | CCCNc1ccc2c3c(cccc13)C(=O)N(CCCCCC(=O)NO)C2=O | 0.11 µM | 5.3 µM | 0.0048 µM | 1.52 µM | 0.08 µM | 120 to 123 | > 2000 | 1100 | > 2000 | 67 | 5 | –
2 | O=C(CCCCCN1C(=O)c2cccc3c(NCc4ccccc4)ccc(c23)C1=O)NO | 0.36 µM | 3.4 µM | 0.0035 µM | 2.46 µM | 0.15 µM | 560 to 566 | 1500 | 970 | > 2000 | 190 | – | Active
